Measured values: article PMC7003538 (Biochemistry, 2019)

Assays:
Assay in all cases: UV-Vis spectral titration
Assay type in all cases: binding
CYP3A4 [1] = target: CYP3A4 (Homo sapiens, UniProt P08684, F213A/S18F)
Method in brief: (§1)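 Human CYP3A4 (NF-14 construct, C-terminal pentahistidine tag, pCWori+ vector), wild type or F213 mutant, was incorporated into POPC Nanodiscs. The enzyme at 1-2 µM was titrated at 37 °C with test compound added in methanol (final methanol <1.5%), and UV-Vis spectra were read for the heme high-spin shift. Mixed titrations kept a fixed 1:12 steroid:second-substrate molar ratio.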

CYP3A4 [2] = target: CYP3A4 (Homo sapiens, UniProt P08684, F213Y/S18F)
Sequence of CYP3A4 (Homo sapiens, UniProt P08684, F213Y/S18F) (P08684 13-503 S18F/F213Y limits assumed): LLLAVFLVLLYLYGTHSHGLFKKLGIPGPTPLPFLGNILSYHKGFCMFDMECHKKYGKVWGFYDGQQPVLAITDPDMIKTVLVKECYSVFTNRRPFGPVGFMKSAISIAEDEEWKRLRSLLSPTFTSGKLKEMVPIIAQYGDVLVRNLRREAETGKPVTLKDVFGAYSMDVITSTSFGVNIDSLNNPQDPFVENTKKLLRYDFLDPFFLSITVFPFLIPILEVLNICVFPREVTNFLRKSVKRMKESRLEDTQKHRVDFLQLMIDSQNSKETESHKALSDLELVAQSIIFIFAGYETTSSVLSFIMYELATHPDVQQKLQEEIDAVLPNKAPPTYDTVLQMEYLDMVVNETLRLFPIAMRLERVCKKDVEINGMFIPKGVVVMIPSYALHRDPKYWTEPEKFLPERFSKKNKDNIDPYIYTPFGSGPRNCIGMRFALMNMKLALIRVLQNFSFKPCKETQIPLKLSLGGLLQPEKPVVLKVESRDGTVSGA
Method in brief: as §1

CYP3A4 [3] = target: CYP3A4 (Homo sapiens, UniProt P08684, S18F)
Sequence of CYP3A4 (Homo sapiens, UniProt P08684, S18F) (P08684 13-503 S18F limits assumed): as the sequence (P08684 13-503 S18F/F213Y limits assumed) above, with Y201F counted along it
Method in brief: as §1

CYP3A4 [4] = target: CYP3A4 (Homo sapiens, UniProt P08684, F213S/S18F)
Sequence of CYP3A4 (Homo sapiens, UniProt P08684, F213S/S18F) (P08684 13-503 S18F/F213S limits assumed): as the sequence (P08684 13-503 S18F/F213Y limits assumed) above, with Y201S counted along it
Method in brief: as §1

Sequence of CYP3A4 (Homo sapiens, UniProt P08684, F213A/S18F) (P08684 13-503 S18F/F213A limits assumed): as the sequence (P08684 13-503 S18F/F213Y limits assumed) above, with Y201A counted along it

- Kd (CYP3A4 [1]): 24.3 µM
- Kd (CYP3A4 [2]): 21.8 µM
- Kd (CYP3A4 [3]): 31 µM
- Kd (CYP3A4 [4]): 24.2 µM
SMILES: CC(=O)[C@H]1CC[C@H]2[C@@H]3CCC4=CC(=O)CC[C@]4(C)[C@H]3CC[C@]12C [progesterone]
